Source: ChEMBL document CHEMBL1828531, “Pyrazol-3-propanoic acid derivatives as novel inhibitors of leukotriene biosynthesis in human neutrophils” (Eur J Med Chem, 2011)
pIC50: −log10 of the molar value.

Assays:
[1] = target: Prostaglandin G/H synthase 1 (Homo sapiens, UniProt P23219); assay: Inhibition of COX1-mediated 12-HHT production in human platelet assessed as residual activity at 10 uM after 5 mins by HPLC analysis
Procedure, shortened: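 Washed human platelets, 10^8/mL in PBS with 1 mM CaCl2, preincubated with compound 4 min at 4 °C then 1 min at 37 °C. 5 µM AA added for 5 min at 37 °C. Methanol/HCl stop, PGB1 added, 12-HHT by HPLC. Residual activity at 10 µM. IC50 by interpolation from 4–5 concentrations.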

[2] = target: T1, Prostaglandin G/H synthase 2 (Homo sapiens) (UniProt P35354); assay: Inhibition of COX2-mediated 6-keto PGF1alpha production in IL1-beta stimulated human A549 cells assessed as residual activity at 10 uM after 10 mins by EIA; type: cell-based
T1 sequence (whole entry): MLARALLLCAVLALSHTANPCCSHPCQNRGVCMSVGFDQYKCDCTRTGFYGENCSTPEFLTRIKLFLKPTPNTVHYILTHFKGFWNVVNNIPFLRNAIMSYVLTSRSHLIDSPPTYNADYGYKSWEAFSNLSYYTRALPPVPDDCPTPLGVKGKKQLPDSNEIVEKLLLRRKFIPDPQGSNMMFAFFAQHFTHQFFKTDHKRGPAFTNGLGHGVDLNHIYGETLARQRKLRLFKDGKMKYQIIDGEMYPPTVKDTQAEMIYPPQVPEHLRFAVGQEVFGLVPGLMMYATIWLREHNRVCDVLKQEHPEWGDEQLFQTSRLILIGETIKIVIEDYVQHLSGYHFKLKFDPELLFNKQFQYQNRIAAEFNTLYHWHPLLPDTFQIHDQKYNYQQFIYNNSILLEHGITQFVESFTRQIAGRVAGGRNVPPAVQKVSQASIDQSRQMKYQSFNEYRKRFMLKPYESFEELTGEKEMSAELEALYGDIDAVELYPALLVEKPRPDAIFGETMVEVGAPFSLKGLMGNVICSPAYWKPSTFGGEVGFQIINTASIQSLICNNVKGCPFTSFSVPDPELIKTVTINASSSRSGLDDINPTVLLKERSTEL
Procedure, shortened: (§1)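 A549 cells stimulated with IL-1β (1 ng/ml) 72 h in DMEM with 2% FCS, trypsinized and washed. 10^6 cells/mL PBS with 1 mM CaCl2 preincubated with compound 10 min at 37 °C. 3 µM AA added for 15 min at 37 °C, stopped on ice. 6-keto PGF1α in supernatant measured by EIA.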

[3] = target: T2, Polyunsaturated fatty acid lipoxygenase ALOX12 (Homo sapiens, UniProt P18054); assay: Inhibition of 12-Lipoxygenase-mediated 12-HETE in human neutrophil after 15 mins by HPLC analysis
T2 sequence (P18054 whole entry): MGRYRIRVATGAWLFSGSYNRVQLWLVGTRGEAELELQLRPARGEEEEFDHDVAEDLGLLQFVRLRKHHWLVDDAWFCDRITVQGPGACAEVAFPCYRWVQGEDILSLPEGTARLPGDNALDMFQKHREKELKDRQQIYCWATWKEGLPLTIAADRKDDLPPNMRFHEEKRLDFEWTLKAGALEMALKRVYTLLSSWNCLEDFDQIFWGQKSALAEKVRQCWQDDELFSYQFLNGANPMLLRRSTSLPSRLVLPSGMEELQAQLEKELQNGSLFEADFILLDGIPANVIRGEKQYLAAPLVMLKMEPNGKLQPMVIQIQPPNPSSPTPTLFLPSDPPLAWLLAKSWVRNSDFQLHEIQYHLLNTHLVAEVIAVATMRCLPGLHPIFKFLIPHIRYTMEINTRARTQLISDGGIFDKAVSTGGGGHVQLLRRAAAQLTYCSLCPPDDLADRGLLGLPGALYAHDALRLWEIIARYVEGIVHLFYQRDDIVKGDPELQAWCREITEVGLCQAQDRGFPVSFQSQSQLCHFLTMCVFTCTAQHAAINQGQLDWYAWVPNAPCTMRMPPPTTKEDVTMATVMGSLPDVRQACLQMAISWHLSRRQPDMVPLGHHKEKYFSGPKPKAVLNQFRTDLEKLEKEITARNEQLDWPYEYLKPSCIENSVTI
Procedure, shortened: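 Freshly isolated human blood neutrophils, 5 × 10^6/mL in PBS pH 7.4 with 1 mg/mL glucose and 1 mM CaCl2, preincubated with compound 15 min at RT. Stimulated with 2.5 µM A23187 plus 20 µM AA for 10 min at 37 °C. Stopped with methanol/HCl, PGB1 internal standard. 12-HETE or 15-HETE measured by HPLC. Residual activity tested at 30 µM.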

[4] = target: T3, Polyunsaturated fatty acid 5-lipoxygenase (Homo sapiens, UniProt P09917); assay: Inhibition of recombinant human 5-Lipoxygenase expressed in Escherichia coli lysate after 10 mins by HPLC analysis
T3 sequence (P09917 whole entry): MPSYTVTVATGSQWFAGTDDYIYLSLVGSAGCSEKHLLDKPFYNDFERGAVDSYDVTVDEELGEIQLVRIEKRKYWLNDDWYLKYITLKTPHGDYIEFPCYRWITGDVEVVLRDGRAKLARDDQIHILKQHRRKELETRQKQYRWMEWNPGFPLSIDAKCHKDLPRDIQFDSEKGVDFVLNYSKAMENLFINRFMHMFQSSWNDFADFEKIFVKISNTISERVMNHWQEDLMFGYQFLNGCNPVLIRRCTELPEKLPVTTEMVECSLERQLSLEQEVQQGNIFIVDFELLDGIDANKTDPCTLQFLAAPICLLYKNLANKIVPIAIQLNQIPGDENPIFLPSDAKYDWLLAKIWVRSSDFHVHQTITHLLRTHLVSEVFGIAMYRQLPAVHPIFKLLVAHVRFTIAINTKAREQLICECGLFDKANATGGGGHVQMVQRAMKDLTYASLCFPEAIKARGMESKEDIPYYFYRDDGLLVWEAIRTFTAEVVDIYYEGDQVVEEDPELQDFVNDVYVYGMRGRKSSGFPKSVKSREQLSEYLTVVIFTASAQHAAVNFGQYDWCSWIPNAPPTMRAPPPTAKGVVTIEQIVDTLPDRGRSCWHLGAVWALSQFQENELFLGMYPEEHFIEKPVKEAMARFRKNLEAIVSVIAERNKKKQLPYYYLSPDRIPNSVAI
Procedure, shortened: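 Human 5-LO expressed at 30 °C in E. coli MV1190 (pT3-5LO); lysate 40,000 g supernatant in PBS pH 7.4 with 1 mM EDTA. Preincubated with compound 10 min at 4 °C, warmed 30 s at 37 °C. Started with 2 mM CaCl2 plus 20 µM AA, 10 min at 37 °C. Methanol stop, HPLC. Residual % versus 0.3% DMSO vehicle, n = 3–5.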

[5] = target: T4, Prostaglandin G/H synthase 2 (Homo sapiens, UniProt P35354); assay: Inhibition of COX2-mediated 6-keto PGF1alpha production in IL1-beta stimulated human A549 cells after 10 mins by EIA; type: cell-based; procedure, shortened: as §1
T4 sequence (P35354 whole entry): T1 sequence (whole entry)

Chain of Prostaglandin G/H synthase 1 (P23219 whole entry): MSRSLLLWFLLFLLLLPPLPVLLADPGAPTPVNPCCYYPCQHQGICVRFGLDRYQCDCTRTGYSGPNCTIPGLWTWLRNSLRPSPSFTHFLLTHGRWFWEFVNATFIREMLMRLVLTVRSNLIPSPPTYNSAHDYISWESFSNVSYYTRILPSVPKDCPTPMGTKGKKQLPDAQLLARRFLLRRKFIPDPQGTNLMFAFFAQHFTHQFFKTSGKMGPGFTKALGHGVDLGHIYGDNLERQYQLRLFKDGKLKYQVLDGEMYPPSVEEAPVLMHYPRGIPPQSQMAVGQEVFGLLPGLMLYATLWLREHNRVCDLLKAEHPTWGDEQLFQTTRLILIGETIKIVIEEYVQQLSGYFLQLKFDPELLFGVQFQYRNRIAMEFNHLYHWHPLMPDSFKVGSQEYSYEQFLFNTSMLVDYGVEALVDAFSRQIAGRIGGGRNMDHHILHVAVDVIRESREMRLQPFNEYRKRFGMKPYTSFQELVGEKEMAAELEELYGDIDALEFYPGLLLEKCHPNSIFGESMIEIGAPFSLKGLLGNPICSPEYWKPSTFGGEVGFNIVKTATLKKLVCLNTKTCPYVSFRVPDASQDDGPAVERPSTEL

| Compound | Activity [1] | Activity [2] | pIC50 [3] | pIC50 [4] | pIC50 [5] |
| --- | --- | --- | --- | --- | --- |
| Cc1ccc(-c2cc(CCC(=O)N3CCN(Cc4ccc(C(C)(C)C)cc4)CC3)nn2-c2ccc3ccccc3n2)cc1 | 8.2% | 79% | < 5.00 | < 5.00 | < 5.00 |
| Cc1ccc(-c2cc(CCC(=O)Oc3ccc(C(C)C)cc3)nn2-c2ccccc2)cc1 | 10.6% | 111% | < 5.00 | < 5.00 | < 5.00 |
| Cc1ccc(-c2cc(CCC(=O)N3CCN(Cc4ccc(C(C)(C)C)cc4)CC3)nn2-c2ccccc2)cc1 | 21% | 97% | < 5.00 | < 5.00 | < 5.00 |
| CCOC(=O)C1CCN(C(=O)CCc2cc(-c3ccc(C(F)(F)F)cc3)n(-c3ccc(Cl)nn3)n2)CC1 | 102% | 78.6% | < 5.00 | < 5.00 | < 5.00 |

Results, then the compound that gave them:

| Activity [1] | Activity [2] | pIC50 [3] | pIC50 [4] | pIC50 [5] | Compound |
| --- | --- | --- | --- | --- | --- |
| 57.1% | 86.3% | < 5.00 | < 5.00 | < 5.00 | CCOC(=O)C1CCN(C(=O)CCc2cc(-c3ccc(C)cc3)n(-c3ccccc3)n2)CC1 |
| – | 97% | < 5.00 | < 5.00 | < 5.00 | Cc1ccc(-c2cc(CCC(=O)Oc3ccc(C(C)C)cc3)nn2-c2ccc3ccccc3n2)cc1 |
| 82.9% | 84.2% | < 5.00 | < 5.00 | < 5.00 | CC(C)(C)c1ccc(CN2CCN(C(=O)CCc3cc(-c4ccc(F)cc4)n(-c4ccc(Cl)nn4)n3)CC2)cc1 |
| 15.9% | 66.3% | < 5.00 | < 5.00 | < 5.00 | CCOC(=O)C1CCN(C(=O)CCc2cc(-c3ccc(C)cc3)n(-c3ccc4ccccc4n3)n2)CC1 |
| 51.1% | 99.9% | < 5.00 | < 5.00 | < 5.00 | Cc1ccc(-c2cc(CCC(=O)Oc3ccc(C(C)C)cc3)nn2-c2ccc(Cl)nn2)cc1 |
